Laboratory results: ChEMBL document CHEMBL5724801, “EUbOPEN Chemogenomics Library - Multiplex” (2024)
Where “and” joins values, the source holds several entries; their conditions need not be identical. Equal entries are not always repeated.

Test system: U2OS
Experiment: Multiplex assay against U2OS
Assay type: toxicity, cell-based
Settings: human
Procedure, shortened: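 Tubulin, mitochondrial-mass and membrane-permeability phenotypes are per cents of healthy-nucleus cells. Cells were gated by CellPathfinder machine learning into Hoechst high-intensity objects or normal cells, normal cells into healthy, pyknosed or fragmented nuclei, and pyknosed cells into mitotic or apoptotic. Before that, live cells stained at seeding with Hoechst33342, BioTracker Green Microtubule Cytoskeleton Dye, MitoTracker Red and Annexin V Alexa Fluor 680 were imaged on a CQ1 microscope at 37°C and 5% CO2 after compound addition.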

[1] = 12 h, 1 µM, compound concentration 1 uM
[2] = 12 h, 10 µM, compound concentration 10 uM
[3] = 24 h, 1 µM, compound concentration 1 uM
[4] = 24 h, 10 µM, compound concentration 10 uM
[5] = 48 h, 1 µM, compound concentration 1 uM
[6] = 48 h, 10 µM, compound concentration 10 uM

Structure (SMILES): CCn1c(-c2ccncc2)cc2c1CCNC2=O
- Population Apoptotic (%) [1]: 53.12% and 58.33%
- Population Fragmented Nuclei (%) [1]: 2.21% and 6.71%
- Population Healthy Nuclei (%) [1]: 88.95% and 78.66%
- Population Hoechst High Intensity Objects (%) [1]: 0%
- Population Membrane Permeable-Phenotype (%) [1]: 0.93% and 4.65%
- Population Mitochondria Different-Phenotype (%) [1]: 0.31% and 6.98%
- Population Mitotic Cells (%) [1]: 46.88% and 41.67%
- Population Normal (%) [1]: 100%
- Population Pyknosed Nuclei (%) [1]: 8.84% and 14.63%
- Population Tubulin-Different-Phenotype (%) [1]: 1.24% and 3.88%
- Total Cell Count [1]: 362 and 164
- Population Apoptotic (%) [2]: 43.94% and 36.59%
- Population Fragmented Nuclei (%) [2]: 4.31% and 5.7%
- Population Healthy Nuclei (%) [2]: 69.8% and 68.35%
- Population Hoechst High Intensity Objects (%) [2]: 0%
- Population Membrane Permeable-Phenotype (%) [2]: 3.93% and 8.33%
- Population Mitochondria Different-Phenotype (%) [2]: 0% and 6.48%
- Population Mitotic Cells (%) [2]: 56.06% and 63.41%
- Population Normal (%) [2]: 100%
- Population Pyknosed Nuclei (%) [2]: 25.88% and 25.95%
- Population Tubulin-Different-Phenotype (%) [2]: 2.25% and 1.85%
- Total Cell Count [2]: 255 and 158
- Population Apoptotic (%) [3]: 59.26% and 60%
- Population Fragmented Nuclei (%) [3]: 3.6% and 7.14%
- Population Healthy Nuclei (%) [3]: 75.58% and 63.1%
- Population Hoechst High Intensity Objects (%) [3]: 0%
- Population Membrane Permeable-Phenotype (%) [3]: 1.02% and 6.6%
- Population Mitochondria Different-Phenotype (%) [3]: 0% and 13.21%
- Population Mitotic Cells (%) [3]: 40.74% and 40%
- Population Normal (%) [3]: 100%
- Population Pyknosed Nuclei (%) [3]: 20.82% and 29.76%
- Population Tubulin-Different-Phenotype (%) [3]: 1.02% and 5.66%
- Total Cell Count [3]: 389 and 168
- Population Apoptotic (%) [4]: 46.96% and 46.84%
- Population Fragmented Nuclei (%) [4]: 11.97% and 16.77%
- Population Healthy Nuclei (%) [4]: 43.63% and 34.16%
- Population Hoechst High Intensity Objects (%) [4]: 0%
- Population Membrane Permeable-Phenotype (%) [4]: 1.77% and 9.09%
- Population Mitochondria Different-Phenotype (%) [4]: 0% and 9.09%
- Population Mitotic Cells (%) [4]: 53.04% and 53.16%
- Population Normal (%) [4]: 100%
- Population Pyknosed Nuclei (%) [4]: 44.4% and 49.07%
- Population Tubulin-Different-Phenotype (%) [4]: 3.54% and 5.45%
- Total Cell Count [4]: 259 and 161
- Population Apoptotic (%) [5]: 67.24% and 64.84%
- Population Fragmented Nuclei (%) [5]: 5.9% and 9.91%
- Population Healthy Nuclei (%) [5]: 56.11% and 49.1%
- Population Hoechst High Intensity Objects (%) [5]: 0%
- Population Membrane Permeable-Phenotype (%) [5]: 3.5% and 6.42%
- Population Mitochondria Different-Phenotype (%) [5]: 0% and 4.59%
- Population Mitotic Cells (%) [5]: 32.76% and 35.16%
- Population Normal (%) [5]: 100%
- Population Pyknosed Nuclei (%) [5]: 37.99% and 40.99%
- Population Tubulin-Different-Phenotype (%) [5]: 7.39% and 6.42%
- Total Cell Count [5]: 458 and 222
- Population Apoptotic (%) [6]: 66.29% and 76.67%
- Population Fragmented Nuclei (%) [6]: 10.3% and 11.18%
- Population Healthy Nuclei (%) [6]: 14.59% and 9.87%
- Population Hoechst High Intensity Objects (%) [6]: 0% and 0.65%
- Population Mitochondria Different-Phenotype (%) [6]: 0%
- Population Mitotic Cells (%) [6]: 33.71% and 23.33%
- Population Normal (%) [6]: 100% and 99.35%
- Population Pyknosed Nuclei (%) [6]: 75.11% and 78.95%
- Population Tubulin-Different-Phenotype (%) [6]: 23.53% and 26.67%
- Total Cell Count [6]: 233 and 153

Structure (SMILES): CN1CC[C@@]23CCCC[C@@H]2[C@@H]1Cc1ccc(O)cc13.O=C(O)C(O)C(O)C(=O)O
- Population Apoptotic (%) [1]: 38.64% and 62.96%
- Population Fragmented Nuclei (%) [1]: 1.53% and 2.17%
- Population Healthy Nuclei (%) [1]: 88.86% and 78.26%
- Population Hoechst High Intensity Objects (%) [1]: 1.51% and 0%
- Population Membrane Permeable-Phenotype (%) [1]: 1.23% and 1.85%
- Population Mitochondria Different-Phenotype (%) [1]: 0% and 11.11%
- Population Mitotic Cells (%) [1]: 61.36% and 37.04%
- Population Normal (%) [1]: 98.49% and 100%
- Population Pyknosed Nuclei (%) [1]: 9.61% and 19.57%
- Population Tubulin-Different-Phenotype (%) [1]: 0%
- Population Apoptotic (%) [2]: 33.33% and 60%
- Population Healthy Nuclei (%) [2]: 88.89% and 58.2%
- Population Hoechst High Intensity Objects (%) [2]: 0%
- Population Membrane Permeable-Phenotype (%) [2]: 1.19% and 4.7%
- Population Mitochondria Different-Phenotype (%) [2]: 0.89% and 6.71%
- Population Mitotic Cells (%) [2]: 66.67% and 40%
- Population Normal (%) [2]: 100%
- Population Pyknosed Nuclei (%) [2]: 9.52% and 5.86%
- Population Tubulin-Different-Phenotype (%) [2]: 1.49% and 0.67%
- Total Cell Count [2]: 378 and 256
- Population Apoptotic (%) [3]: 53.33% and 66.67%
- Population Fragmented Nuclei (%) [3]: 1.7% and 1.75%
- Population Healthy Nuclei (%) [3]: 91.36% and 85.96%
- Population Hoechst High Intensity Objects (%) [3]: 1.22% and 0%
- Population Membrane Permeable-Phenotype (%) [3]: 0.68% and 2.72%
- Population Mitotic Cells (%) [3]: 46.67% and 33.33%
- Population Normal (%) [3]: 98.78% and 100%
- Population Pyknosed Nuclei (%) [3]: 6.94% and 12.28%
- Population Tubulin-Different-Phenotype (%) [3]: 0.51% and 0.68%
- Population Apoptotic (%) [4]: 32.2% and 38.89%
- Population Healthy Nuclei (%) [4]: 87.76% and 63.54%
- Population Hoechst High Intensity Objects (%) [4]: 0%
- Population Membrane Permeable-Phenotype (%) [4]: 1.07% and 3.28%
- Population Mitochondria Different-Phenotype (%) [4]: 0.43% and 3.83%
- Population Mitotic Cells (%) [4]: 67.8% and 61.11%
- Population Normal (%) [4]: 100%
- Population Pyknosed Nuclei (%) [4]: 11.11% and 6.25%
- Population Tubulin-Different-Phenotype (%) [4]: 1.07% and 1.09%
- Total Cell Count [4]: 531 and 288
- Population Apoptotic (%) [5]: 45.92% and 51.61%
- Population Fragmented Nuclei (%) [5]: 4.22% and 1.42%
- Population Healthy Nuclei (%) [5]: 87.82% and 87.54%
- Population Hoechst High Intensity Objects (%) [5]: 0.88% and 0%
- Population Membrane Permeable-Phenotype (%) [5]: 0.55% and 2.44%
- Population Mitochondria Different-Phenotype (%) [5]: 0.09% and 6.91%
- Population Mitotic Cells (%) [5]: 54.08% and 48.39%
- Population Normal (%) [5]: 99.12% and 100%
- Population Pyknosed Nuclei (%) [5]: 7.95% and 11.03%
- Population Tubulin-Different-Phenotype (%) [5]: 0.37% and 1.22%
- Population Apoptotic (%) [6]: 45.36% and 57.14%
- Population Healthy Nuclei (%) [6]: 87.24% and 75.39%
- Population Hoechst High Intensity Objects (%) [6]: 0.1% and 0%
- Population Membrane Permeable-Phenotype (%) [6]: 0.68% and 1.72%
- Population Mitochondria Different-Phenotype (%) [6]: 0.34% and 3.09%
- Population Mitotic Cells (%) [6]: 54.64% and 42.86%
- Population Normal (%) [6]: 99.9% and 100%
- Population Pyknosed Nuclei (%) [6]: 9.59% and 7.25%
- Population Tubulin-Different-Phenotype (%) [6]: 0.45% and 0.34%
- Total Cell Count [6]: 1012 and 386
